# ChEMBL document CHEMBL5329183, “Naphthylthiazoles: a class of broad-spectrum antifungals” (RSC Med Chem, 2023)
# Calls of active or inactive are those of the source. The rule behind the calls is not given here.
# What was measured:
# Staphylococcus aureus = assay: Antibacterial activity against Methicillin-resistant Staphylococcus aureus USA300 assessed as inhibition of bacterial growth; format: functional
# Clostridioides difficile = assay: Antibacterial activity against Clostridium difficile ATCC BAA1870 assessed as inhibition of bacterial growth; format: functional
# Escherichia coli [1] = assay: Antibacterial activity against Escherichia coli JW55031 harboring tolC mutant assessed as inhibition of bacterial growth; format: functional
# Escherichia coli [2] = assay: Antibacterial activity against wild type Escherichia coli BW25113 assessed as inhibition of bacterial growth; format: functional
# Candida albicans [3] = assay: Antifungal activity against wild type Candida albicans SC5314 assessed as inhibition of fungal growth; format: functional
# Candida albicans [4] = assay: Antifungal activity against Candida albicans ATCC 10231 assessed as inhibition of fungal growth incubated for 24 hrs by broth microdilution method; format: functional
# Method in brief: (§1)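 Broth microdilution per CLSI guidelines against clinical isolates, incubated at 35 °C for 24 h (Candida, Aspergillus) or 48 h (Cryptococcus). MIC was the lowest concentration giving 50% growth inhibition.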
# Candida albicans [5] = assay: Antifungal activity against Candida albicans NR 29448 assessed as inhibition of fungal growth incubated for 24 hrs by broth microdilution method; format: functional
# Method in brief: (§2)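 Clinical isolate; CLSI broth microdilution over a range of concentrations (media listed: RPMI 1640, MOPS, YPD). MIC taken as lowest concentration giving 50% growth inhibition after 24 h at 35 °C.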
# [Candida] auris [6] = Antifungal activity against Candida auris 381 assessed as inhibition of fungal growth incubated for 24 hrs by broth microdilution method; format: functional; conditions: Candidozyma auris; method in brief: as §2
# [Candida] auris [7] = Antifungal activity against Candida auris 382 assessed as inhibition of fungal growth incubated for 24 hrs by broth microdilution method; format: functional; conditions: Candidozyma auris; method in brief: as §2
# [Candida] auris [8] = Antifungal activity against Candida auris 383 assessed as inhibition of fungal growth incubated for 24 hrs by broth microdilution method; format: functional; conditions: Candidozyma auris; method in brief: as §2
# Nakaseomyces glabratus [9] = assay: Antifungal activity against Candida glabrata ATCC 66032 assessed as inhibition of fungal growth incubated for 24 hrs by broth microdilution method; format: functional; method in brief: as §2
# Nakaseomyces glabratus [10] = assay: Antifungal activity against Candida glabrata ATCC MYA2950 assessed as inhibition of fungal growth incubated for 24 hrs by broth microdilution method; format: functional; method in brief: as §2
# Candida parapsilosis [11] = assay: Antifungal activity against Candida parapsilosis ATCC 22019 assessed as inhibition of fungal growth incubated for 24 hrs by broth microdilution method; format: functional; conditions: Lodderomyces parapsilosis; method in brief: as §2
# Candida parapsilosis [12] = assay: Antifungal activity against Candida parapsilosis CAB 502638 assessed as inhibition of fungal growth incubated for 24 hrs by broth microdilution method; format: functional; conditions: Lodderomyces parapsilosis; method in brief: as §1
# Pichia kudriavzevii [13] = assay: Antifungal activity against Candida krusei CAB 396420 assessed as inhibition of fungal growth incubated for 24 hrs by broth microdilution method; format: functional; method in brief: as §1
# Pichia kudriavzevii [14] = assay: Antifungal activity against Candida krusei ATCC 34135 assessed as inhibition of fungal growth incubated for 24 hrs by broth microdilution method; format: functional; method in brief: as §1
# Cryptococcus neoformans [15] = assay: Antifungal activity against Cryptococcus neoformans NR 41298 assessed as inhibition of fungal growth incubated for 48 hrs by broth microdilution method; format: functional
# Method in brief: (§3)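 Clinical isolate; CLSI broth microdilution over a range of concentrations (media listed: RPMI 1640, MOPS, YPD). MIC read as lowest concentration inhibiting growth by 50% after 48 h incubation at 35 °C.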
# Cryptococcus neoformans [16] = assay: Antifungal activity against Cryptococcus neoformans NR 41300 assessed as inhibition of fungal growth incubated for 48 hrs by broth microdilution method; format: functional; method in brief: as §3
# Cryptococcus neoformans [17] = assay: Antifungal activity against Cryptococcus neoformans NR 48770 assessed as inhibition of fungal growth incubated for 48 hrs by broth microdilution method; format: functional; method in brief: as §3
# Cryptococcus neoformans [18] = assay: Antifungal activity against Cryptococcus neoformans NR 41299 assessed as inhibition of fungal growth incubated for 48 hrs by broth microdilution method; format: functional; method in brief: as §3
# Cryptococcus neoformans [19] = assay: Antifungal activity against Cryptococcus neoformans NR 48767 assessed as inhibition of fungal growth incubated for 48 hrs by broth microdilution method; format: functional; method in brief: as §3
# Cryptococcus neoformans [20] = assay: Antifungal activity against Cryptococcus neoformans NR 48771 assessed as inhibition of fungal growth incubated for 48 hrs by broth microdilution method; format: functional; method in brief: as §3
# Cryptococcus neoformans [21] = assay: Antifungal activity against Cryptococcus neoformans NR 48773 assessed as inhibition of fungal growth incubated for 48 hrs by broth microdilution method; format: functional; method in brief: as §3
# [22] = Antifungal activity against Cryptococcus gattii NR 43210 assessed as inhibition of fungal growth incubated for 48 hrs by broth microdilution method; format: functional, Cryptococcus gattii VGI; method in brief: as §1
# [23] = Antifungal activity against Cryptococcus gattii NR 43209 assessed as inhibition of fungal growth incubated for 48 hrs by broth microdilution method; format: functional, Cryptococcus gattii VGI; method in brief: as §1
# [24] = Antifungal activity against Cryptococcus gattii NR 43213 assessed as inhibition of fungal growth incubated for 48 hrs by broth microdilution method; format: functional, Cryptococcus gattii VGI; method in brief: as §1
# [25] = Antifungal activity against Cryptococcus gattii NR 43214 assessed as inhibition of fungal growth incubated for 48 hrs by broth microdilution method; format: functional, Cryptococcus gattii VGI; method in brief: as §1
# [26] = Antifungal activity against Cryptococcus gattii NR 43216 assessed as inhibition of fungal growth incubated for 48 hrs by broth microdilution method; format: functional, Cryptococcus gattii VGI; method in brief: as §1
# Lactobacillus gasseri = assay: Antibacterial activity against Lactobacillus gasseri HM400 assessed as inhibition of bacterial growth; format: toxicity, organism-based
# [27] = Antibacterial activity against Lactobacillus casei HM334 assessed as inhibition of bacterial growth; format: toxicity; conditions: lacticaseibacillus casei
# [28] = Antibacterial activity against Lactobacillus crispatus HM370 assessed as inhibition of bacterial growth; format: toxicity
# Cryptococcus neoformans [29] = assay: Antibiofilm activity against Cryptococcus neoformans NR 41300 assessed as inhibition of biofilm formation at 0.5xMIC measured after 48 hrs by crystal violet staining based analysis; format: functional
# Method in brief: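 Overnight C. neoformans was washed twice in PBS and adjusted to 105 cells per mL in RPMI. Cells were exposed to compound at 0.5 × MIC for 48 h at 35 °C. Biofilm was rinsed, dried, stained with 0.1% crystal violet, and the dye extracted with glacial acetic acid; OD595 readout.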
# Cryptococcus neoformans [30] = assay: Anti-cryptococcal activity against Cryptococcus neoformans NR 41300 infected in mouse J774 cells assessed as log reduction of intracellular fungal colony forming unit at 4 ug/ml measured after 24 hrs; format: functional; conditions: dose 4 µg/ml
# Method in brief: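 C. neoformans NR-41300 was grown 48 h in YPD, washed, and used to infect J774 macrophages at MOI ~100:1 for 1 h, followed by PBS washes. Compounds at 4 μg mL−1 (triplicate) were applied for 22 h at 37 °C, 5% CO2. Extracellular yeast were killed with amphotericin B 1 μg mL−1 for 1 h. Cells were lysed in 0.1% Triton X-100 and plated on YPD agar for 48 h at 37 °C; readout log10 CFU mL−1.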
compound,measurement,setting,value
Cc1nc(-c2ccc3ccccc3c2)sc1-c1nnc(N2CCCCC2CN)o1 (stereo not given),MIC,Staphylococcus aureus,> 64 µg/mL
same,MIC,Clostridioides difficile,32 µg/mL
same,MIC,Escherichia coli [1],> 64 µg/mL
same,MIC,Escherichia coli [2],> 64 µg/mL
same,MIC,Candida albicans [3],> 64 µg/mL
Cc1nc(-c2ccc3ccccc3c2)sc1-c1nnc(N2CCC(N)C2)o1 (stereo not given),MIC,Staphylococcus aureus,> 64 µg/mL
same,MIC,Clostridioides difficile,> 64 µg/mL
same,MIC,Escherichia coli [1],> 64 µg/mL
same,MIC,Escherichia coli [2],> 64 µg/mL
same,MIC,Candida albicans [3],8 µg/mL
OC(Cn1cncn1)(Cn1cncn1)c1ccc(F)cc1F [FLUCONAZOLE],MIC,Candida albicans [3],0.5 µg/mL
same,MIC,Candida albicans [4],1 µg/mL
same,MIC,Candida albicans [5],> 128 µg/mL
same,MIC,[Candida] auris [6],2 µg/mL
same,MIC,[Candida] auris [7],64 µg/mL
same,MIC,[Candida] auris [8],64 µg/mL
same,MIC,Nakaseomyces glabratus [9],8 µg/mL
same,MIC,Nakaseomyces glabratus [10],16 µg/mL
same,MIC,Candida parapsilosis [11],1 µg/mL
same,MIC,Candida parapsilosis [12],0.5 µg/mL
same,MIC,Pichia kudriavzevii [13],16 µg/mL
same,MIC,Pichia kudriavzevii [14],16 µg/mL
same,MIC,Cryptococcus neoformans [15],2 µg/mL
same,MIC,Cryptococcus neoformans [16],1 µg/mL
same,MIC,Cryptococcus neoformans [17],2 µg/mL
same,MIC,Cryptococcus neoformans [18],1 µg/mL
same,MIC,Cryptococcus neoformans [19],1 µg/mL
same,MIC,Cryptococcus neoformans [20],2 µg/mL
same,MIC,Cryptococcus neoformans [21],2 µg/mL
same,MIC,[22],4 µg/mL
same,MIC,[23],4 µg/mL
same,MIC,[24],2 µg/mL
same,MIC,[25],1 µg/mL
same,MIC,[26],2 µg/mL
same,MIC,Lactobacillus gasseri,> 128 µg/mL
same,MIC,[27],> 128 µg/mL
same,MIC,[28],> 128 µg/mL
same,Activity,Cryptococcus neoformans [29],Active
same,Activity,Cryptococcus neoformans [30],0.25 log10CFU/ml
CCCNc1nnc(-c2sc(-c3ccc4ccccc4c3)nc2C)o1,MIC,Staphylococcus aureus,> 64 µg/mL
same,MIC,Clostridioides difficile,> 64 µg/mL
same,MIC,Escherichia coli [1],> 64 µg/mL
same,MIC,Escherichia coli [2],> 64 µg/mL
same,MIC,Candida albicans [3],> 64 µg/mL
Cc1nc(-c2ccc3ccccc3c2)sc1-c1nnc(N2CCC[C@H]2C(N)=O)o1,MIC,Staphylococcus aureus,> 64 µg/mL
same,MIC,Clostridioides difficile,> 64 µg/mL
same,MIC,Escherichia coli [1],> 64 µg/mL
same,MIC,Escherichia coli [2],> 64 µg/mL
same,MIC,Candida albicans [3],> 64 µg/mL
CCNc1nnc(-c2sc(-c3ccc4ccccc4c3)nc2C)o1,MIC,Staphylococcus aureus,64 µg/mL
same,MIC,Clostridioides difficile,64 µg/mL
same,MIC,Escherichia coli [1],64 µg/mL
same,MIC,Escherichia coli [2],> 64 µg/mL
same,MIC,Candida albicans [3],> 64 µg/mL
Cc1nc(-c2ccc3ccccc3c2)sc1-c1nnc(N2CCC[C@@H]2CO)o1,MIC,Staphylococcus aureus,> 64 µg/mL
same,MIC,Clostridioides difficile,16 µg/mL
same,MIC,Escherichia coli [1],> 64 µg/mL
same,MIC,Escherichia coli [2],> 64 µg/mL
same,MIC,Candida albicans [3],> 64 µg/mL
GENTAMICIN,MIC,Escherichia coli [1],< 0.5 µg/mL
same,MIC,Escherichia coli [2],< 0.5 µg/mL
Cc1nc(-c2ccc3ccccc3c2)sc1-c1nnc(N2CC[C@H](N(C)C)C2)o1,MIC,Staphylococcus aureus,> 64 µg/mL
same,MIC,Clostridioides difficile,> 64 µg/mL
same,MIC,Escherichia coli [1],> 64 µg/mL
same,MIC,Escherichia coli [2],> 64 µg/mL
same,MIC,Candida albicans [3],8 µg/mL
CC(=O)NC[C@H]1CN(c2ccc(N3CCOCC3)c(F)c2)C(=O)O1 [LINEZOLID],MIC,Staphylococcus aureus,1 µg/mL
same,MIC,Clostridioides difficile,1 µg/mL
same,MIC,Escherichia coli [1],8 µg/mL
same,MIC,Escherichia coli [2],> 64 µg/mL
